Legend:
Cavia porcellus [1] = organism: Cavia porcellus; test: Compound was evaluated for potency relative to neurokinin B against SP-N system (enteric nerves of Guinea pig ileum); format: functional
Summary of the method: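 Neuronal SP-N receptor of guinea pig ileum assayed after desensitizing the muscular receptor with substance P methyl ester 10⁻⁷ M (2-min preincubation). Tissue in Tyrode's solution, 95% O2-5% CO2, 34 °C; isotonic contractions; peptides at 2-3-min intervals, under 30 s contact.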

Rattus norvegicus [2] = organism: Rattus norvegicus; test: Compound was evaluated for potency in SP-E system and relative potency was determined against rat duodenum; format: functional
Summary of the method: (§1)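 Isolated tissue (hamster urinary bladder or rat duodenum) in 10-mL bath of Tyrode's solution gassed with 95% O2-5% CO2 at 34 °C; isotonic contraction recorded. Duodenum: peptides applied at 2-3-min intervals, contact under 30 s. Bladder: 15-30-min intervals, contact 1-3 min.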

Cricetinae gen. sp. [3] = test: Compound was evaluated for potency in SP-E system and relative potency was determined against Hamster urinary bladder; format: functional, Cricetulus griseus; summary of the method: as §1
Cavia porcellus [4] = organism: Cavia porcellus; test: Compound was evaluated for effective dose against guinea pig ileum; format: functional
Summary of the method: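 Guinea pig ileum in 10-mL bath of Tyrode's solution, 95% O2-5% CO2, 34 °C, with atropine 10⁻⁶ M present (muscular SP-P receptor); isotonic contractions; peptides applied at 2-3-min intervals, contact under 30 s.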

Cricetinae gen. sp. [5] = test: Compound was evaluated for effective dose against hamster bladder; format: functional, Cricetulus griseus; summary of the method: as §1
Rattus norvegicus [6] = organism: Rattus norvegicus; test: Compound was evaluated for effective dose against rat duodenum; format: functional; summary of the method: as §1

EC50 (Cavia porcellus [4]) [nM]	EC50 (Cricetinae gen. sp. [5]) [nM]	EC50 (Rattus norvegicus [6]) [nM]	Compound	Relative potency (Cavia porcellus [1])	Relative potency (Rattus norvegicus [2])	Relative potency (Cricetinae gen. sp. [3])
–	–	–	CSCC[C@H](NC(=O)[C@H](CC(C)C)NC(=O)CNC(=O)[C@@H](NC(=O)[C@H](Cc1ccccc1)NC(=O)[C@H](CO)NC(=O)[C@H](CC(=O)O)NC(=O)[C@@H](NC(=O)[C@H](CCCCN)NC(=O)[C@@H](N)Cc1c[nH]cn1)[C@@H](C)O)C(C)C)C(N)=O [NEUROKININ A]	0.04	0.3	1
1.5	50	6.5	CSCC[C@H](NC(=O)[C@H](CC(C)C)NC(=O)CNC(=O)[C@@H](NC(=O)[C@H](Cc1ccccc1)NC(=O)[C@H](Cc1ccccc1)NC(=O)[C@H](CC(=O)O)NC(=O)[C@H](Cc1c[nH]cn1)NC(=O)[C@H](CCSC)NC(=O)[C@@H](N)CC(=O)O)C(C)C)C(N)=O [NEUROKININ B]	1	1	1

Source: ChEMBL document CHEMBL1123317, “[pGlu6,Pro9]SP6-11, a selective agonist for the substance P P-receptor subtype” (J Med Chem, 1986)
